From PubChem BioAssay
In the library only some 1.9% were active in any assay of this set; here they are far more common.
PG9 Ab binder = binders of HIV-1 gp120 antibody PG9, primary screen, biochemical, TR-FRET | inhibition, % at 6.7 µM | TR-FRET gp120-PG9 antibody binding | 360,000 tested, 0.43% active; in the data active = inhibition above about 8.5%
SKN-1 inh = suppressors of acrylamide-induced Pgst-4::GFP reporter in worms, primary screen, SKN-1 inhibitor project, whole organism, uHTS, GFP/RFP fluorescence ratio, strain VP596. C. elegans VP596 Pgst-4::GFP/RFP ratio, 24 h. inhibition, % at 21.8 µM. 360,000 tested, 0.49% active;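 active = interference check ratio from 0.5 to 1.5 plus GFP to RFP signal ratio inhibition reaching or exceeding a fixed threshold, cut at about 30% in these data, passing the limit was not always enough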
NR2E3 ag-1 = inhibitors of NR2E3-RetCOR corepressor binding, primary screen, NR2E3 agonist project, biochemical, TR-FRET, GST-NR2E3, biotin-RetCOR; 320,000 tested, 0.12% active; inhibition of corepressor binding, % at 4.78 µM; AID 2300, 2010; 1536-well; Photoreceptor-specific nuclear receptor (Homo sapiens), Q9Y5X4;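 active = percent inhibition above the cutoff of mean plus 3 SD of all tested compounds, set per screening campaign, cut at about 20% in these data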;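 also: 0% = DMSO wells and 100% = biotin wells as full block of FRET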
Target sequence (Q9Y5X4 whole entry, looked up): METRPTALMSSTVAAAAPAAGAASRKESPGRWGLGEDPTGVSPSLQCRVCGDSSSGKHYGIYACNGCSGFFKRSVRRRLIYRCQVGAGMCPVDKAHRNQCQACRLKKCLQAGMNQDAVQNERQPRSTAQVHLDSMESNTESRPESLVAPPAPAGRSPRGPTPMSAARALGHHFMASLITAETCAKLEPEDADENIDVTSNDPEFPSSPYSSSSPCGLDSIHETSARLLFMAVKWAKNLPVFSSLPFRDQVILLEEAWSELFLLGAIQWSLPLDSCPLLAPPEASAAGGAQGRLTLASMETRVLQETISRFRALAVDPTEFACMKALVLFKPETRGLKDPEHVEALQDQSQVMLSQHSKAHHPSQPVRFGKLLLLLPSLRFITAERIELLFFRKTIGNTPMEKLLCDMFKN
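System: GST-NR2E3 and biotin-RetCOR proteins; probe or stimulus: 7 nM biotin-RetCOR; doses: compound at 4.8 µM, single dose; schedule: Compound–protein incubation for 5 h at 4 °C; detection: time-resolved FRET; read-out: percent inhibition; controls: biotin wells as high control, 0.6% DMSO wells as low control; format: 1536-well plates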
MT1-MMP act inh = blockers of MT1-MMP proenzyme processing, primary screen, HT1080 RFP-PRO-GFP cells, GFP/RFP fluorescence | 360,000 tested, 0.061% active | Matrix metalloproteinase-14 (Homo sapiens), P50281 | GFP/RFP ratio fluorescence, overnight; percent of plate control window, DMSO zero | GFP/RFP ratio change, % at 20 µM;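 active = GFP/RFP ratio change of at least 30% with cell ATP level not reduced by more than half and red fluorescence within 50% of control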
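Assay system: HT1080 RFP-PRO-GFP cells | Dosing: 20 µM single dose, 1% DMSO | Incubation: Cells overnight before dosing, compound overnight, 37 °C, 5% CO2 | Evaluation: GFP/RFP fluorescence ratio | Control set: DMSO-only wells and HT1080 RFP-L50D-GFP cell wells as references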
Rev-erbA mod = modulators of Rev-erb alpha DNA binding, primary screen, biochemical, FITC-DNA, fluorescence polarization, uHTS | Nuclear receptor subfamily 1 group D member 1 (Homo sapiens), P20393 | 370,000 tested, 0.79% active | Rev-erbα–FITC-DNA binding, 90 min | activity, % at 10 µM;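 active = activity above about 14%, limit read from the data; passing the limit was not always enough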;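 also: 0% = DMSO wells with 35 nM protein and 100% = DMSO wells with 750 nM protein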
NR2E3 ag-2 = NR2E3 agonists in two-hybrid cells, primary screen, cell-based, luminescence, CHO-S, Gal4-NCOR/VP16-NR2E3 | Photoreceptor-specific nuclear receptor (Homo sapiens), Q9Y5X4 | AID 602229, 2012 | 360,000 tested, 0.35% active | luciferase | inhibition of corepressor binding, % at 3.98 µM;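 active = inhibition above the mean of all tested compounds plus 3 SD, cut at about 70% in these data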;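 also: 0% = DMSO with NR2E3 transfected cells and 100% = cells lacking NR2E3 construct; higher means lower luciferase signal from less NR2E3 corepressor binding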
PG9 binder conf = binders of anti-gp120 antibody PG9, confirmation, biochemical, TR-FRET | shares compounds with PG9 Ab binder | TR-FRET PG9 antibody binding | inhibition, % at 6.7 µM | 1,500 tested, 90% active; in the data active = inhibition above about 9%
PGV04 counter = binders of control antibody PGV04, counter-screen for PG9 antibody binder project, biochemical, TR-FRET, distinct HIV envelope site | shares compounds with PG9 Ab binder | TR-FRET PGV04 antibody-gp120 binding | inhibition, % at 6.7 µM | 1,500 tested, 95% active; in the data active = inhibition above about 9.5%
Numbers without * were called inactive; . = no result shown.

SMILES | PG9 Ab binder | SKN-1 inh | NR2E3 ag-1 | MT1-MMP act inh | Rev-erbA mod | NR2E3 ag-2 | PG9 binder conf | PGV04 counter
CC1(C(=O)NS(=O)(=O)C2CC2)CCCN(C(=O)c2cc3ccccc3s2)C1 (stereo unspecified) | 1 | 9 | . | -7 | 8 | 13 | . | .
COc1ccc(C2CC(=O)C(c3ccc4ccccc4c3)=CN2Cc2ccccc2)cc1 (stereo unspecified) | -1 | . | . | . | 6 | . | . | .
COc1ccc(OC)c(NC(=O)c2ccccc2SC)c1 | 0 | -7 | 1 | 0 | 8 | -1 | . | .
c1ccc(-c2nc(N3CCOCC3)cc(N3CCOCC3)n2)cc1 | 0 | 4 | -3 | -4 | 1 | 3 | . | .
Cc1onc(-c2ccccc2Cl)c1C(=O)Nc1nnc(-c2ccc(Cl)cc2Cl)s1 | 15* | -1 | 1 | 4 | -1 | -27 | 39* | 55*
CSc1cc(-c2ccc(Cl)cc2)c(C(=O)NC(C)C)s1 | 18* | 21 | -4 | -4 | 4 | -7 | 9 | 13*
COc1ccc(-n2c(SCC(=O)Nc3ccc4c(c3)OCCO4)nnc2-c2ccccc2)cc1 | . | . | . | . | -17 | . | . | .
CCCCNS(=O)(=O)c1ccc2nc(-c3cccnc3)cc(C(=O)NCCCOC)c2c1 | 11* | -2 | -2 | 1 | 0 | 9 | 13* | 15*
Cc1ccc2[nH]ccc(=O)c2c1 | 2 | -2 | -1 | 4 | 8 | -18 | . | .
Cc1nn(C)cc1CN(C)C(=O)c1cc(-c2ccccc2)nc2ccc(Br)cc12 | 13* | 13 | 13 | 0 | 8 | -4 | 21* | 26*
Nc1nc2c(-c3ccc(Br)cc3)nnn2c2ccccc12 | 11* | 3 | 2 | -2 | 5 | -154 | 13* | 30*
Cc1cc(N=Cc2c(O)ccc3cc(Br)ccc23)no1 | 9.1* | 5 | 16 | -1 | 1 | 9 | 7 | 10*
COc1ccccc1NS(=O)(=O)c1ccc(N/N=C/C=C/c2ccccc2[N+](=O)[O-])c([N+](=O)[O-])c1 | 1 | -3 | 0 | 9 | 6 | 4 | . | .
CC(C)OC(=O)/C(C#N)=C\c1cccnc1 | -1 | 13 | 1 | 5 | -4 | -24 | . | .
O=S(=O)(c1cccs1)N1CCCc2nc(-c3ccccc3)ccc21 | -1 | . | . | . | 1 | . | . | .
CSc1ncccc1C(=O)OCC(=O)c1ccc(C)s1 | 16* | 2 | . | -1 | 17 | -27 | 16* | 38*
O=C(COc1ccccc1)Nc1ccc(-c2nnc(-c3ccco3)o2)cc1 | 70* | 19 | -2 | 6 | 6 | -40 | 55* | 72*
COc1cccc(C2C(C(=O)c3cc4ccccc4o3)=C(O)C(=O)N2CCN(C)C)c1OC (stereo unspecified) | 30* | -3 | 18 | 1 | -5 | 6 | 33* | 54*
Cc1cc(OC(=O)c2cc(Cl)ccc2Cl)c([N+](=O)[O-])c(=O)[nH]1 | 30* | -4 | -1 | 1 | 4 | -13 | 7 | 11*
Cc1cc(Nc2cc(F)c(F)c(F)c2)cc(=O)n1-c1cc(F)c(F)c(F)c1 | -2 | . | . | . | 5 | . | . | .
COc1ccccc1-c1c(C(F)(F)F)oc2cc(OCC(=O)Nc3ccccc3C(F)(F)F)ccc2c1=O | 12* | 14 | -3 | 3 | 2 | -15 | 20* | 37*
COc1ccc(-n2nc(C(=O)NCC(=O)Nc3cc(OC)c(OC)c(OC)c3)c3ccccc3c2=O)cc1Cl | 0 | 6 | -2 | -11 | 0 | -8 | . | .
CCOc1cccc2cc(C(=O)NC(C)c3ccccc3)c(=N)oc12 (stereo unspecified) | 9.0* | -6 | 1 | -2 | 1 | -11 | 9.2* | 15*
COC(=O)[C@]12C[C@H](CC(=O)N3CCN(C(=O)c4ccco4)CC3)C(=O)N(Cc3ccc4c(c3)OCO4)C1=C[C@H](COCc1ccccc1)O[C@@H]2C | 1 | . | . | . | 1 | . | . | .
CCOc1cc2[nH]c(=S)n(C3CCN(Cc4ccccc4)CC3)c(=O)c2cc1OCC | 1 | 0 | 2 | 5 | 10 | -12 | . | .
SMILES | PG9 Ab binder | SKN-1 inh | NR2E3 ag-1 | MT1-MMP act inh | Rev-erbA mod | NR2E3 ag-2 | PG9 binder conf | PGV04 counter
O=C(O)c1cccc(N2C(=O)c3cc4cccc(Br)c4cc3C2=O)c1 | 14* | 3 | 15 | -6 | 5 | -9 | 16* | 22*
COc1ccc2cc(Br)ccc2c1CC(=O)NC(C)C | 11* | 15 | 6 | 1 | -4 | 10 | 12* | 16*
CCN=C1SC(C(N)=O)CC(=O)N1CC (stereo unspecified) | 9.0* | -12 | 3 | 1 | -6 | 10 | -1 | 18*
O=C(CNS(=O)(=O)c1cccs1)N1CCN(c2ncccn2)CC1 | . | . | . | . | -6 | . | . | .
CCCCNC(=S)Nc1ccc(-c2nc3ccc(C)cc3s2)cc1 | -1 | -4 | 2 | 1 | 4 | -126 | . | .
O=C(COCc1ccccc1)N1CCC(Oc2cccnc2)CC1 | . | . | . | . | 6 | . | . | .
CC(=O)c1sc(C(C)(C)C)cc1NC(=O)CCC(=O)O | 10* | -5 | 6 | 2 | 1 | -1 | 19* | 23*
COC(=O)c1cc(-c2ccc(OC)c(OC)c2)c2c(=O)[nH]c(=O)n(C)c2n1 | 21* | -3 | 4 | 5 | 7 | 10 | 21* | 29*
CSc1nc(N)nc(SCC(=O)OC(C)C)c1C#N | -1 | 1 | 1 | 4 | -1 | -53 | . | .
O=S(=O)(c1cccc(S(=O)(=O)N2CCCC2)c1)N1CCCCC1 | -1 | -4 | 5 | 3 | -4 | -16 | . | .
COc1ccc(C(=O)Nc2ccc(Cl)cc2C(=O)NCc2ccco2)cc1 | 11* | 2 | 1 | 4 | 17 | -24 | -2 | 17*
